Data taken from PubChem BioAssay.
The source made the active and inactive calls.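 How the source made its calls, unless noted: active means GFP response above 150% of the DMSO level; inconclusive means fewer than 70 events counted for a yeast strain; inactive means the rest.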

What was measured:
[1] = hit retest on RPL19A-GFP reporter strain – cell-based, S. cerevisiae, flow cytometry, cherry picks, mother/daughter gates, confirmation (AID 2270;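 active means GFP response below 50% of the DMSO control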); details: 3 h, at 10 µM, stronger effect = lower value, 100 = same GFP as DMSO wells
[2] = yeast TOR pathway reporter LAP4-GFP change – cell-based, cherry picks, flow cytometry, mother/daughter gates, confirmation (AID 2271;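 active means GFP response above 150% of the DMSO control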;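 further: ratio of sample to DMSO plate mean so 100% equals DMSO level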); details: S. cerevisiae LAP4-GFP strain, 3 h, at 10 µM, stronger effect = higher value, 100 means same as DMSO control
Method in brief: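 Material – Alexa Fluor 633-labelled Saccharomyces cerevisiae GFP-fusion strain, single-plex · Incubation – compound exposure 3 h at 30 °C, end-over-end rotation · Measured by – GFP by flow cytometry · Measure – median GFP fluorescence as percent of plate-mean DMSO wells · Control set – positive rapamycin (400 ng/mL), negative DMSO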

[3] = TOR pathway reporter MEP2-GFP, retest of hits – S. cerevisiae, flow cytometry GFP, cherry picks, confirmation (AID 2272;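 active means GFP response above 150% of the DMSO control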;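 further: ratio of well signal to plate DMSO mean so 100% equals DMSO level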); details: S. cerevisiae MEP2-GFP strain, 3 h, at 10 µM, stronger effect = higher value
[4] = yeast AGP1-GFP fluorescence change, single-dose – cell-based, flow cytometry, S. cerevisiae, cherry picks, confirmation (AID 2273);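 further: median GFP channel fluorescence over the whole cell population gate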; details: S. cerevisiae AGP1-GFP strain, 3 h, at 10 µM
[5] = TOR pathway CIT2 reporter hit retest – S. cerevisiae, GFP fusion, cherry picks, mother/daughter gates, confirmation (AID 2274); details: S. cerevisiae CIT2-GFP strain, flow cytometry, 3 h, at 10 µM, stronger effect = higher value
[6] = measured here: daughter cell gate
[7] = measured here: mother cell gate
[8] = measured here: daughter cell gate response
[9] = measured here: mother cell gate response

| SMILES | GFP response vs DMSO [1] | GFP response vs DMSO [1, 6] [%] | GFP response vs DMSO [1, 7] [%] | GFP response relative to DMSO [2] | GFP response relative to DMSO [2, 8] [%] | GFP response relative to DMSO [2, 9] [%] | GFP response vs DMSO [3] | GFP response, % of DMSO [4] | GFP response, % of DMSO [5] | GFP response, % of DMSO [5, 6] [%] | GFP response, % of DMSO [5, 7] [%] |
| --- | --- | --- | --- | --- | --- | --- | --- | --- | --- | --- | --- |
| O=c1[nH]c(CN2CCCCC2)nc2c1C1(CCCCC1)Cc1ccccc1-2 | 100% (inactive) | 100 | 100 | 98.7% (inactive) | 98.7 | 101 | 100% (inactive) | 99.2% (inactive) | 99.1% (inactive) | 96.5 | 98.7 |
| O=C1C(Cl)=C(N2CCN(Cc3ccccc3)CC2)C(=O)N1Cc1ccccc1 | 97% (inactive) | 98.1 | 98 | 99.5% (inactive) | 101 | 98.4 | 94.7% (inactive) | 102% (inactive) | 100% (inactive) | 101 | 99.3 |
| COC(=O)CCS(=O)(=O)c1nc(-c2ccccc2)cc(C(F)(F)F)n1 | 100% (inactive) | 102 | 95.8 | 168% (active) | 161 | 170 | 136% (inactive) | 130% (inactive) | 102% (inactive) | 110 | 93.7 |
| CN(C)c1ccc(N=Cc2nc(-c3ccccc3)oc2OC(=O)c2ccccc2)cc1 | 98.6% (inactive) | 100 | 98.5 | 105% (inactive) | 103 | 105 | 115% (inactive) | 111% (inactive) | 107% (inactive) | 103 | 107 |
| C=CCNC(=S)N/N=C(\C)c1cccc(OC)c1 | 100% (inactive) | 102 | 101 | 98.8% (inactive) | 99.3 | 97.5 | 99.5% (inactive) | 95.2% (inactive) | 96.4% (inactive) | 96.4 | 93.3 |
| CCn1c(=O)c(C(=O)Nc2ccsc2C(=O)OC)c(O)c2ccccc21 | 103% (inactive) | 101 | 103 | 93.1% (inactive) | 92.6 | 94.1 | 96.8% (inactive) | 103% (inactive) | 100% (inactive) | 99.2 | 101 |
| Cc1cccc(C)c1OCCOC(=O)c1n[nH]c2ccccc12 | 98.8% (inactive) | 97 | 100 | 96.5% (inactive) | 93.6 | 82.8 | 106% (inactive) | 91.9% (inactive) | 95% (inactive) | 96.4 | 93.3 |
| CCN(Cc1ccccc1)S(=O)(=O)c1ccc(C(=O)Nc2nnc(C)o2)cc1 | 97.2% (inactive) | 98.5 | 98.6 | 102% (inactive) | 102 | 107 | 102% (inactive) | 100% (inactive) | 101% (inactive) | 102 | 101 |
| O=C1C2C3C=CC(CNS(=O)(=O)c4ccccc4[N+](=O)[O-])(O3)C2C(=O)N1c1ccccc1 (stereo not drawn) | 97.6% (inactive) | 97.3 | 97.3 | 98.6% (inactive) | 99.7 | 98.2 | 101% (inactive) | 101% (inactive) | 107% (inactive) | 106 | 107 |
| COCC(=O)Nc1cc([N+](=O)[O-])ccc1C | 99.5% (inactive) | 101 | 99.8 | 101% (inactive) | 99.3 | 99.5 | 102% (inactive) | 98.4% (inactive) | 99.3% (inactive) | 100 | 98 |
| CCc1nnc(NC(=O)c2ccc(S(=O)(=O)N(CCOC)CCOC)cc2)o1 | 95% (inactive) | 94.4 | 96.2 | 91.5% (inactive) | 96 | 90.8 | 96.2% (inactive) | 97.8% (inactive) | 99.7% (inactive) | 101 | 101 |
| O=C(/C=C/c1ccc(-c2ccccc2[N+](=O)[O-])o1)c1ccc(Br)cc1 | 96.4% (inactive) | 97.6 | 96.7 | 121% (inactive) | 118 | 126 | 105% (inactive) | 94.1% (inactive) | 101% (inactive) | 105 | 99.7 |
| O=[N+]([O-])c1cccc(-c2ccc(/C=N/Nc3nc(N4CCCCC4)nc(N4CCCCC4)n3)o2)c1 | 96.8% (inactive) | 94.3 | 98.2 | 118% (inactive) | 114 | 123 | 108% (inactive) | 105% (inactive) | 101% (inactive) | 95.2 | 102 |
| COc1ccccc1N1C(=O)CC(Sc2nccc(C)n2)C1=O (stereo not drawn) | 101% (inactive) | 98.6 | 102 | 95.7% (inactive) | 95.9 | 95.2 | 99% (inactive) | 99.6% (inactive) | 98.8% (inactive) | 93.8 | 99.3 |
| CCOC(=O)c1ccc(NC(=O)c2ccc3c(c2)C(=O)N(Cc2cccnc2)C3=O)cc1 | 100% (inactive) | 99.6 | 100 | 94.1% (inactive) | 96 | 94 | 102% (inactive) | 99.3% (inactive) | 99.7% (inactive) | 101 | 98.5 |
| COc1cccc(/C=N/NC(=O)CCC(=O)Nc2ccc(Br)cc2)c1 | 98.9% (inactive) | 100 | 98 | 90.6% (inactive) | 92.9 | 90.3 | 108% (inactive) | 100% (inactive) | 98.6% (inactive) | 101 | 99.3 |
| CCOc1ccc(/C=C/C(=O)c2c(O)cc(C)oc2=O)cc1 | 95.1% (inactive) | 96.1 | 94.6 | 120% (inactive) | 113 | 126 | 106% (inactive) | 107% (inactive) | 93.1% (inactive) | 94 | 92.6 |

| SMILES | GFP response vs DMSO [1] | GFP response vs DMSO [1, 6] [%] | GFP response vs DMSO [1, 7] [%] | GFP response relative to DMSO [2] | GFP response relative to DMSO [2, 8] [%] | GFP response relative to DMSO [2, 9] [%] | GFP response vs DMSO [3] | GFP response, % of DMSO [4] | GFP response, % of DMSO [5] | GFP response, % of DMSO [5, 6] [%] | GFP response, % of DMSO [5, 7] [%] |
| --- | --- | --- | --- | --- | --- | --- | --- | --- | --- | --- | --- |
| C/C(=N\NC(=O)c1cc2ccccc2cc1O)c1ccccn1 | 106% (inactive) | 103 | 98.1 | 234% (active) | 147 | 231 | 126% (inactive) | 109% (inactive) | 132% (inactive) | 113 | 120 |
| O=C(NC(c1ccccc1)C(Cl)Cl)c1ccccc1 (stereo not drawn) | 94.7% (inactive) | 98.4 | 92.9 | 97.7% (inactive) | 104 | 93.4 | 128% (inactive) | 125% (inactive) | 107% (inactive) | 108 | 106 |
| O=S(=O)(c1ccccc1)N1N=C(c2cccs2)CC1c1ccc(Br)cc1 (stereo not drawn) | 98% (inactive) | 99.4 | 98.4 | 97.9% (inactive) | 99.2 | 97.2 | 102% (inactive) | 98.3% (inactive) | 98.3% (inactive) | 97.2 | 97.3 |
| O=C1C2C3C=CC(CNS(=O)(=O)c4ccccc4)(O3)C2C(=O)N1c1ccc(Cl)cc1 (stereo not drawn) | 102% (inactive) | 103 | 102 | 110% (inactive) | 109 | 109 | 114% (inactive) | 99.7% (inactive) | 111% (inactive) | 113 | 108 |
| Cc1nc2ccc(Br)cn2c1C(=O)N/N=C\c1ccccc1Cl | 95.4% (inactive) | 95.6 | 96.6 | 94.1% (inactive) | 94.4 | 96.1 | 96.2% (inactive) | 98% (inactive) | 99.7% (inactive) | 99.1 | 99.7 |
| O=C(Nc1ccc(NC(=O)c2cc3ccccc3o2)cc1)c1ccc2c(c1)OCCO2 | 103% (inactive) | 101 | 102 | 97% (inactive) | 95.9 | 97.3 | 103% (inactive) | 98.6% (inactive) | 105% (inactive) | 99.2 | 107 |
| CCOC(=O)c1sc(NC(=O)c2ccco2)nc1-c1ccccc1 | 97.8% (inactive) | 96.4 | 96.7 | 96.5% (inactive) | 94.4 | 98.4 | 103% (inactive) | 100% (inactive) | 98.6% (inactive) | 97.6 | 99.3 |
| CSc1ccc(/C=C/C(=O)c2ccc(NC(=O)C(C)C)cc2)cc1 | 98.8% (inactive) | 97.5 | 99.1 | 107% (inactive) | 103 | 111 | 100% (inactive) | 93.5% (inactive) | 92.6% (inactive) | 93.2 | 90.2 |
| Cc1ccc(NC(=S)N/N=C/c2c(C)[nH]c3ccccc23)cc1 | 97.4% (inactive) | 97 | 97.9 | 101% (inactive) | 93.6 | 104 | 104% (inactive) | 90.1% (inactive) | 104% (inactive) | 108 | 100 |
| Cc1sc(NC(=O)c2cccs2)nc1-c1ccccc1 | 106% (inactive) | 95.7 | 105 | 110% (inactive) | 106 | 112 | 109% (inactive) | 97.5% (inactive) | 95.9% (inactive) | 93.8 | 95.6 |
| COC(=O)c1ccc(CS(=O)(=O)c2ccc(F)cc2)o1 | 97.8% (inactive) | 98.1 | 95.9 | 98.9% (inactive) | 99 | 98.4 | 103% (inactive) | 102% (inactive) | 100% (inactive) | 99.3 | 98.2 |
| Cc1ccccc1N1C(=O)C(Cl)=C(N2CCN(c3ccccc3)CC2)C1=O | 100% (inactive) | 98.7 | 100 | 101% (inactive) | 102 | 102 | 100% (inactive) | 93% (inactive) | 95.2% (inactive) | 94.8 | 94.4 |
| O=C(NCCO)c1c(O)c2cccc3c2n(c1=O)CC3 | 99.3% (inactive) | 99.2 | 99.4 | 92.6% (inactive) | 94.1 | 94.2 | 97.8% (inactive) | 101% (inactive) | 97.8% (inactive) | 96.5 | 96.6 |
| O=[N+]([O-])c1ncccc1OCc1ccc(-c2ccccc2)cc1 | 101% (inactive) | 99.6 | 98.8 | 135% (inactive) | 138 | 131 | 160% (inactive) | 104% (inactive) | 123% (inactive) | 126 | 114 |
| O=C(CSc1nnc(-c2ccccn2)n1Cc1ccccc1)N1CCOCC1 | 103% (inactive) | 102 | 102 | 105% (inactive) | 107 | 105 | 108% (inactive) | 101% (inactive) | 104% (inactive) | 105 | 105 |
| COc1cccc(-c2nnc(NC(=O)c3ccc(S(=O)(=O)N4CC(C)OC(C)C4)cc3)o2)c1 (stereo not drawn) | 103% (inactive) | 103 | 102 | 95.7% (inactive) | 94.2 | 96.2 | 109% (inactive) | 100% (inactive) | 100% (inactive) | 97.4 | 99.3 |
